Test results: paper PMC5732839 (Cancer research, 2017)
“Also recorded” adds a separate entry of the source.

What was measured:
[1] = test system: SYF1-Src(Y529F) cells; assay: Soft agar colony formation assay; format: cell-based, mouse
[2] = test system: PNT2 cells; assay: Cell cycle analysis by flow cytometry; format: cell-based
[3] = test system: PC-3 cells; assay: Cell proliferation; format: cell-based; details: PC-3, B13 for 5 d
In short: (§1)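 Cells seeded at 3000–5000/well, exposed to a range of test-compound concentrations for 5 d. Medium swapped for 100 µL phenol-red-free medium, 10 µL of 12 mM MTT stock added, 37 °C 4 h; stopped with 100 µL 10% SDS in 0.01 M HCl, further 4 h at 37 °C; absorbance at 570 nm. Mean ± SEM of n=6 wells, two-sided Student's t test.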

[4] = test system: PC-3 xenograft tumors; assay: PC-3 xenograft tumor growth; format: in vivo, SCID mice; details: 75 mg/kg i.v. twice a week for 6 weeks
[5] = test system: pSrc(Y416), pFAK, pAkt; assay: Immunoblotting of Src signaling in PC-3 total lysates; format: cell-based; details: PC-3 cells
[6] = test system: 22Rv1 cells; assay: Cell proliferation; format: cell-based; details: 22Rv1, B13 for 5 d
In short: as §1

[7] = test system: PNT2 normal cells; assay: Cell proliferation; format: cell-based
[8] = test system: 22Rv1 cells; assay: Transwell invasion assay; format: cell-based; details: 22Rv1, 15 µM B13
In short: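 22Rv1 cells at about 80% confluence were serum-starved for 24 h, then seeded in Transwell inserts. The top well held medium with 15 µM test compound or DMSO, and the receiver well held 10% FBS. After 48 h, cells were fixed with 3.7% formaldehyde (2 min) then methanol (20 min). Staining was 0.1% crystal violet for 15 min in the dark at room temperature. Non-migrated cells were swabbed off, and migrated cells were imaged and counted.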

[9] = test system: LNCaP, 22Rv1, PC-3, and DU145 cells; assay: Cell cycle analysis by flow cytometry; format: cell-based; details: tested prostate cancer cells, B13 for 3 d
In short: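 Cells were grown in ATCC-recommended medium, and after attachment the medium with or without 15 or 30 µM test compound was renewed every 24 h for 3 days. 1 × 10^6 cells were PBS-washed and fixed in 70% ethanol for 1 h at 4 °C. They were stained with propidium iodide/RNase for 30 min in the dark at room temperature. Flow cytometry used 488 nm excitation and 585 nm emission, and G0/G1, S and G2/M percentages were compared with control.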

[10] = test system: 293T cells; assay: Cell proliferation; format: cell-based
[11] = test system: LNCaP cells; assay: Cell proliferation; format: cell-based; details: B13 for 5 d
In short: as §1

[12] = test system: DU145 cells; assay: Cell proliferation; format: cell-based; details: DU145, B13 for 5 d
In short: as §1

[13] = test system: Src myristoylation; assay: Src myristoylation by Click chemistry in PC-3 cells; format: cell-based; details: endogenous Src kinase, myristic acid-azide 60 µM
[14] = test system: PC-3 cells; assay: Wound-healing; format: cell-based; details: PC-3, 15 µM B13
In short: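 PC-3 cells (8×10^5 per well) were grown 24 h to 95% confluence, then scratched with a 1 mL pipette tip. Wells were washed to remove floating cells and refed with fresh medium containing 15 µM test compound. The wound space was imaged daily.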

[15] = Toxicity in host mice carrying PC-3 xenografts; format: in vivo, SCID mice
[16] = test system: de novo synthesized Src kinase; assay: 293T cells expressing doxycycline inducible Src; format: cell-based
In short: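 293T-rtTA cells carrying lentiviral TRE/Src(Y529F) in DMEM with 10% FBS; Src induced with or without doxycycline 1 µg/mL plus 0 (DMSO), 15 or 30 µM test compound for 24 h. Lysed in TNE buffer (pH 7.4, protease/phosphatase inhibitors), needle-homogenised, spun 14,000 rpm 10 min (supernatant = cytosol); pellet extracted with 60 mM β-octylglucoside on ice 30 min, spun 14,000 rpm 20 min 4°C (total membrane). Immunoblot: […] antibody, caveolin-1/GAPDH markers.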

[17] = test system: Src myristoylation; assay: Src myristoylation by Click chemistry in SYF1+Src; format: cell-based, mouse; details: ectopically expressed Src kinase, SYF1+Src(WT) cells, myristic acid-azide 60 µM
In short: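 Mouse SYF1 (Src−/−Yes−/−Fyn−/−) fibroblasts were lentivirally transduced with wild-type Src and grown in DMEM with 2% fatty-acid-free BSA. They were pretreated with test compound at 0, 1, 5, 15 or 30 µM for 2 h, then given 60 µM myristic acid-azide. M-PER lysates underwent Click labelling with 40 µM alkyne-biotin and CuSO4. Myristoyl-Src (60 kDa) was detected with streptavidin-HRP, and total Src and GAPDH by immunoblot.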

[18] = target: T1, NMT1 (Homo sapiens, UniProt P30419); assay: Fluorescence-based NMT1 enzymatic activity assay; format: biochemical
T1 sequence (P30419 109-496): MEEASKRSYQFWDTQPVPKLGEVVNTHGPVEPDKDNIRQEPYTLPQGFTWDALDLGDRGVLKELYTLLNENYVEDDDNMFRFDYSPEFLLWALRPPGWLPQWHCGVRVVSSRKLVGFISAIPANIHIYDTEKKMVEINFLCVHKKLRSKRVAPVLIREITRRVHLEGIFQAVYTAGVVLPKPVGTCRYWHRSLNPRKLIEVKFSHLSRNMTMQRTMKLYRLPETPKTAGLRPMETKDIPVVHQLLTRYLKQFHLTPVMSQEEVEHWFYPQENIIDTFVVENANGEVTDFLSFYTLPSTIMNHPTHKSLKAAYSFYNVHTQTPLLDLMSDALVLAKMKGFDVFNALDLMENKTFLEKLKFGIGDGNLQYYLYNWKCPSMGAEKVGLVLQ

[19] = test system: PC-3 cells; assay: Immunoblotting of cell cycle proteins; format: cell-based
[20] = test system: acid ceramidase; details: cited from earlier work
[21] = test system: DU145 cells; assay: Immunoblotting of cell cycle proteins; format: cell-based
In short: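 DU145 cells were treated with or without different concentrations of test compound. Lysates were immunoblotted for CDK2, CDK6, cyclin D1, p27 and tubulin.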

Compound: CCCCCCCCCCCCCC(=O)N[C@H](CO)[C@H](O)c1ccc([N+](=O)[O-])cc1 [B13, N-[(1R,2R)-2-hydroxy-1-(hydroxymethyl)-2-(4-nitrophenyl)ethyl]-tetradecanamide]
- Src(Y529F)-induced colony formation (transformation) [1]: the transformation was inhibited
- Cell cycle [2]: did not affect the cell cycle
- Proliferation [3]: significantly inhibited proliferation; also recorded: significant inhibition
- Size and weight of PC-3 xenograft tumors [4]: significantly inhibited the size and weight
- Src kinase tyrosine phosphorylation [pSrc(Y416)] [5]: inhibited Src kinase tyrosine phosphorylation
- pFAK and pAkt levels [5]: down-regulation of pFAK and pAkt
- Proliferation [6]: significantly inhibited proliferation; also recorded: significant inhibition
- Proliferation [7]: limited effect
- Invasion [8]: suppressed invasion
- Cell cycle progression [9]: significantly inhibited
- Proliferation [10]: did not affect
- Proliferation [11]: less sensitive
- Proliferation [12]: significantly inhibited proliferation
- Src myristoylation (myristoyl-Src level) [13]: inhibited Src myristoylation
- Migration [14]: suppressed
- Body weight change ([15]; 75 mg/kg i.v. twice a week): no significant changes
- Organs' weight change ([15]; 75 mg/kg i.v. twice a week): no significant changes
- Pathological toxicity to major organs (liver, kidney, lung; H&E) ([15]; 75 mg/kg i.v. twice a week for 6 weeks): no observed pathological toxicity
- De novo synthesized Src-induced signaling ([16]; Dox 1 µg/ml, 15 and 30 µM B13, 24 h): suppression of de novo synthesized Src-induced signaling
- Non-phosphorylated Src kinase [non-pSrc(Y527)] at the cytoplasmic membrane ([16]; doxycycline induced, membrane fraction): reduced
- Src myristoylation (myristoyl-Src level) [17]: inhibited Src myristoylation
- IC50 [18]: 77.6 µM
- Expression of CDK2, cyclin D1 and p27 [19]: decreased expression of CDK2 and cyclin D1, increased expression of p27
- Inhibition of acid ceramidase [20]: can inhibit acid ceramidase
- Expression of CDK2, cyclin D1 and p27 [21]: decreased expression of CDK2 and cyclin D1, increased expression of p27
- Expression of CDK6 [21]: decreased expression of CDK6

Compound: CCCCCCCCCCCCCCN[C@H](CO)[C@H](O)c1ccc([N+](=O)[O-])cc1 [LCL204]
- Inhibition of acid ceramidase relative to B13 [20]: higher inhibitory potential than B13
